Activity calls are given as the source filed them.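 How the source made its calls, unless noted: active means fluorescence slope after compound addition differing from the mean of all tested samples at 99.7% confidence, mostly higher but some lower; inactive means the rest.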
Columns and labels:
[1] = inhibitors of TNFa-induced NFkB p65 translocation, primary screen, imaging, HUVEC, MLSMR starter and 10KST1 sets (AID 438;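 active means inhibition above 20% together with a positive visual image hit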;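 further: compound added about 3h40 before a 20 min TNFalpha stimulation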;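 on inhibition: signal is the nuclear over cytoplasmic p65 intensity ratio per well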); conditions: HUVEC TNFa-induced p65 nuclear translocation; cell count: measured here: nuclei count (cytotoxicity indicator), at 2.08 µM; inhibition: at 2 µM, stronger effect = higher value, 0% TNFa-plus-vehicle, 100% no-TNFa wells
[2] = reduction of polyQ htt aggregates in cells – imaging, exon1htt(103Q)mCFP cells, high-content imaging, primary screen (AID 483;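 active means visual image review flags a hit and inhibition of aggregation exceeds 20%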;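 further: compound exposure lasted 3 days before fixation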;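 on nuclei count: percent of the per-plate median nuclei count of sample wells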); conditions: exon1htt(103Q)mCFP cell line, aggregate imaging, at 2 µM; inhibition of aggregation: stronger effect = higher value; nuclei count: measured here: cell count, toxicity
[3] = endothelial E-selectin expression blockers – imaging, HUVEC, immunofluorescence, MLSMR starter and 10KST1 sets, primary screen (AID 487;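 active means visually confirmed hit in the image check and inhibition above 20%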;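 on inhibition: signal is fraction of cell area covered by stained E-selectin grains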;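 on nuclei count: 100% = median nuclei count of all wells on the same plate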); conditions: HUVEC TNFalpha-induced E-selectin immunofluorescence imaging, at 2 µM; inhibition: stronger effect = higher value; nuclei count: measured here: cell number, toxicity
[4] = molecular target: Voltage-gated potassium channel subunit beta-2 (Rattus norvegicus) (UniProt P62483); experiment: inhibitors of rat Kvbeta2 reductase activity – biochemical, NADPH fluorescence, primary screen (AID 622;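 active means fluorescence slope higher than the sample average by over 3 SD, cut at about -0.22 in these data, passing the limit was not always enough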;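 further: slope of raw intensity against log time taken from 70 to 1610 s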); conditions: recombinant KvBeta, 4-cyanobenzaldehyde reduction, at 10 µM, stronger effect = higher value
Sequence of Voltage-gated potassium channel subunit beta-2 (Rattus norvegicus) (P62483 whole entry, looked up): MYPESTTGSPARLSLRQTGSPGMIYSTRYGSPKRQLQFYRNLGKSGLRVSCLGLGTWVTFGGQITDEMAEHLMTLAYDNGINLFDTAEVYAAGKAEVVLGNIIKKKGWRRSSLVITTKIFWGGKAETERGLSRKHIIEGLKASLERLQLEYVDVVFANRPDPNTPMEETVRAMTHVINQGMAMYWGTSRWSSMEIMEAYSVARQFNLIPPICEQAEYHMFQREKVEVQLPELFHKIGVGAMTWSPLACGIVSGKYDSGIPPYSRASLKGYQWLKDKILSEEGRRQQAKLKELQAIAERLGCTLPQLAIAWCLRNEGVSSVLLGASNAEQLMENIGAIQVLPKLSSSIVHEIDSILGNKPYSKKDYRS

[5] = molecular target: Voltage-gated potassium channel subunit beta-2 (Rattus norvegicus) (UniProt P62483); experiment: enhancers of rat Kvbeta2 NADPH turnover – biochemical, NADPH fluorescence, primary screen (AID 623;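 active means NADPH fluorescence slope more negative than the mean of all samples by about 3 SD, 99.7% confidence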;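 further: fluorescence intensity change per second fitted from 20 to 320 s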); conditions: Recombinant KvBeta, NADPH fluorescence decrease slope, 10 min; at 10 µM; stronger effect = lower value
[6] = molecular target: Muscarinic acetylcholine receptor M4 (Homo sapiens) (UniProt P08173); experiment: M4-linked GIRK flux change, two-sided – cell-based, HEK293 M4/GIRK, thallium flux, BTC-AM, M4 allosteric agonist project, primary screen (AID 625); conditions: at 10 µM, actives lie on both sides;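 further: thallium influx through GIRK channels coupled to M4 in HEK293 cells with BTC-AM dye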
Sequence of Muscarinic acetylcholine receptor M4 (Homo sapiens) (P08173 whole entry, looked up): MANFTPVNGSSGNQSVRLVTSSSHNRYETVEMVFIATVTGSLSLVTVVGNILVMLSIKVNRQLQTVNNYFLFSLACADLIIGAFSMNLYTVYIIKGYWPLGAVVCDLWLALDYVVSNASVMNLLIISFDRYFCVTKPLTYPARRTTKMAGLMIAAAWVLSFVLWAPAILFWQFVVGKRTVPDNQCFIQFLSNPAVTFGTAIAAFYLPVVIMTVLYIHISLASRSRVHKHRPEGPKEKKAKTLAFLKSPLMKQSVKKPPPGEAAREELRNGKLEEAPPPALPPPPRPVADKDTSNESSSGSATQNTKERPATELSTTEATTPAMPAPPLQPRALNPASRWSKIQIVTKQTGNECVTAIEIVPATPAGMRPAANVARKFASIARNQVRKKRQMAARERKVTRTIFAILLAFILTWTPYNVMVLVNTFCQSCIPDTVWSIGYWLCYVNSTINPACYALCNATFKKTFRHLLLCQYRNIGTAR
Summary of the method: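 Material: M4/GIRK1/GIRK2 stable HEK293 cell line. Medium: pH 7.3 thallium assay buffer. Dosing: single compound concentration, 10 µM final. Schedule: 1 h dye loading, 2 min kinetic read. Measured by: kinetic fluorescence with BTC-AM dye. Read-out: post-addition slope, 15–24 s, of baseline-normalized fluorescence. Benchmarks: carbachol and DMSO controls.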

[7] = blockers of RIG-like receptor reporter activation – cell-based, Sendai virus stimulus, luciferase, 10K MLSCN set, TLR/RLR signaling modifier project, primary screen (AID 602276;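 active means inhibition at or above 50% at 10 µM; inactive means inhibition below 50%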;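 further: firefly luciferase from ISG56 promoter only with Renilla not read in this screen; 0% = Sendai virus plus DMSO and 100% = medium plus DMSO without virus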); conditions: HEK293 RL24 IRF3 luciferase reporter, at 10 µM, stronger effect = higher value
[8] = TLR3 IRF3 reporter activation blockers – cell-based, poly I:C stimulus, luciferase, 10K MLSCN set, primary screen (AID 602277;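 active means inhibition of the reporter signal at or above 50%; inactive means inhibition below 50%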); conditions: HEK293-TLR3 RL24 IRF3 luciferase reporter, at 10 µM, stronger effect = higher value

Row | Compound | cell count [1] | inhibition [1] | inhibition of aggregation [2] | nuclei count [2] [%] | inhibition [3] | nuclei count [3] [%] | fluorescence slope [4] | NADPH fluorescence slope [5] | fluorescence slope [6] | inhibition [7] | inhibition [8]
1 | CN(C(=O)c1ccccn1)c1nnc(-c2ccncc2)s1 | 551 | 5% (inactive) | -7.6% (inactive) | 111 | -35.7% (inactive) | 109 | -0.267 (inactive) | -1.3e-05 (inactive) | 0.00597 (inactive) | 6.96% (inactive) | -3.15% (inactive)
2 | Cc1ccc(CCNC(=O)Cn2cccc2)cc1 | 349 | -4.8% (inactive) | -1.7% (inactive) | 105 | -38.9% (inactive) | 103 | -0.355 (inactive) | -5.5e-05 (inactive) | 0.00566 (inactive) | 12.9% (inactive) | -5.93% (inactive)
3 | O=C(Nc1ccc2nn(-c3ccccc3)nc2c1)c1ccc(Br)o1 | 355 | -1.7% (inactive) | 9.1% (inactive) | 106 | 6.4% (inactive) | 101 | -0.213 (inactive) | -2.9e-05 (inactive) | 0.00781 (inactive) | -22.8% (inactive) | -70.4% (inactive)
4 | Brc1ccc(-c2cn3cccnc3n2)cc1 | 514 | 3.4% (inactive) | -8.8% (inactive) | 121 | -4.5% (inactive) | 110 | -0.138 (active) | 7.5e-06 (inactive) | 0.00424 (inactive) | -47.6% (inactive) | -89.9% (inactive)
5 | Cc1ccc(Nc2nc(CSc3nnnn3C)cs2)cc1 | 549 | -15.4% (inactive) | 3.7% (inactive) | 79.2 | 5.9% (inactive) | 109 | -0.458 (inactive) | -0.000383 (inactive) | 0.00561 (inactive) | -54.9% (inactive) | 98.7% (active)
6 | CC(c1ccccc1)N1C(=O)c2ccc(C(=O)NCc3ccco3)cc2C1=O (stereo not drawn) | 710 | 6.3% (inactive) | -0.8% (inactive) | 107 | 23.2% (inactive) | 93.8 | -0.46 (inactive) | -2.6e-05 (inactive) | 0.00569 (inactive) | -11.4% (inactive) | 51.6% (active)
7 | CCCc1cc(=O)n2[nH]cnc2n1 | 285 | 11.4% (inactive) | -16% (inactive) | 80 | -11.2% (inactive) | 101 | -0.285 (inactive) | -1.5e-05 (inactive) | 0.00663 (inactive) | 11% (inactive) | 19.9% (inactive)
8 | CC(C)(C)Nc1nc(OCC(F)(F)F)nc(OCC(F)(F)F)n1 | 448 | 11.9% (inactive) | -14.2% (inactive) | 103 | -0.8% (inactive) | 114 | -0.424 (inactive) | -0.000395 (inactive) | 0.00457 (inactive) | 7.39% (inactive) | 8.5% (inactive)
9 | O=C(CN1CCN(c2ncc(C(F)(F)F)cc2Cl)CC1)Nc1ccc2c(c1)OCO2 | 407 | -5.7% (inactive) | 4.8% (inactive) | 106 | -11.6% (inactive) | 104 | -0.559 (inactive) | -4.3e-05 (inactive) | 0.00584 (inactive) | 7.72% (inactive) | 11.6% (inactive)
10 | COc1ccc(CCNC(=O)c2cc(-c3cc(C)c(C)cc3O)n[nH]2)cc1OC | 434 | 2.8% (inactive) | 8.6% (inactive) | 88.9 | -83.7% (inactive) | 145 | -0.444 (inactive) | -0.000364 (inactive) | 0.00555 (inactive) | 9.16% (inactive) | 9.05% (inactive)
11 | COc1ccc(C2C(C(C)=O)=C(C)N=c3s/c(=C\c4ccc5c(c4)OCO5)c(=O)n32)c(OC)c1 (stereo not drawn) | 340 | -19.3% (inactive) | 12.7% (inactive) | 118 | 3.3% (inactive) | 115 | -0.568 (inactive) | -1.5e-05 (inactive) | 0.00431 (inactive) | -6% (inactive) | 20.7% (inactive)
12 | CCCn1c(SCC(=O)Nc2nnc(-c3ccccc3)s2)nnc1-c1ccccn1 | 591 | -5.1% (inactive) | 14.9% (inactive) | 45.4 | 7% (inactive) | 105 | -0.376 (inactive) | 1.2e-05 (inactive) | 0.00563 (inactive) | -15.8% (inactive) | -30% (inactive)
13 | CCOC(=O)N1CCC(NC(=O)c2ccc(OC)c(CN3CC(=O)N4CCCC4C3=O)c2)CC1 (stereo not drawn) | 532 | -18.9% (inactive) | 2.9% (inactive) | 98 | -71.7% (inactive) | 94.9 | -0.447 (inactive) | -4.9e-05 (inactive) | 0.00582 (inactive) | 13.2% (inactive) | 24.9% (inactive)
